Measured values as given in ChEMBL document CHEMBL4610063, “Mangiferin: A promising natural xanthone from Mangifera indica for the control of acyclovir - resistant herpes simplex virus 1 infection” (Bioorg Med Chem, 2020).
Calls of active or inactive are those of the source. The rule behind the calls is not given here.

Tests used:
Format in all cases: functional, organism-based
Human alphaherpesvirus 1 [1] = assay: Antiviral activity against ACV-sensitive Herpes simplex virus 1 KOS infected in female Balb/c mouse assessed as reduction in ulcerated lesion at 50 mg/g applied topically as cream formulation 5 times a day at 3 hrs interval for 10 days measured on day 3 to day 5 post infection; conditions: strain KOS
Method in brief: (§1)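 Balb/c mice (5 weeks, 22–27 g; six per group, sexes tested separately) had the right mid-flank depilated under i.p. anaesthesia and needle-scarified 24 h later. They were inoculated with 70 μL HSV-1 KOS (10^5 PFU/mL). From 4 h post-infection, O/W emulsion with 0.7% w/w mangiferin or ACV cream (50 mg/g) was applied topically 5 times daily for 10 days. Lesions were scored daily.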

Human alphaherpesvirus 1 [2] = assay: Antiviral activity against ACV-sensitive Herpes simplex virus 1 KOS infected in male Balb/c mouse assessed as reduction in ulcerated lesion at 50 mg/g applied topically as cream formulation 5 times a day at 3 hrs interval for 10 days measured on day 2 post infection; conditions: strain KOS; method in brief: as §1
Human alphaherpesvirus 1 [3] = assay: Antiviral activity against ACV-sensitive Herpes simplex virus 1 KOS infected in male Balb/c mouse assessed as reduction in ulcerated lesion at 50 mg/g applied topically as cream formulation 5 times a day at 3 hrs interval for 10 days measured on day 7 post infection; conditions: strain KOS; method in brief: as §1
Human alphaherpesvirus 1 [4] = assay: Antiviral activity against ACV-resistant Herpes simplex virus 1 AR-29 infected in female Balb/c mouse assessed as reduction in skin lesion at 50 mg/g applied topically as cream formulation 5 times a day at 3 hrs interval for 10 days
Method in brief: (§2)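 Balb/c mice, 5 weeks old, six per group. Right mid-flank depilated under i.p. anaesthesia, needle-scarified 24 h later and inoculated with 70 μL HSV-1 AR-29 (10^5 PFU/mL). Topical 0.7% w/w O/W emulsion or ACV cream (50 mg/g) starts 4 h post-infection, 5 times daily for 10 days. Lesions are scored daily.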

Human alphaherpesvirus 1 [5] = assay: Antiviral activity against ACV-resistant Herpes simplex virus 1 AR-29 infected in female Balb/c mouse assessed as reduction in zosteriform lesion at 50 mg/g applied topically as cream formulation 5 times a day at 3 hrs interval for 10 days measured on day 7 post infection; method in brief: as §2
Human alphaherpesvirus 1 [6] = assay: Antiviral activity against ACV-resistant Herpes simplex virus 1 AR-29 infected in male Balb/c mouse assessed as reduction in ulcerated lesion at 50 mg/g applied topically as cream formulation 5 times a day at 3 hrs interval for 10 days measured on day 5 post infection; method in brief: as §2
Human alphaherpesvirus 1 [7] = assay: Antiviral activity against ACV-resistant Herpes simplex virus 1 AR-29 infected in male Balb/c mouse assessed as reduction in zosteriform lesion at 50 mg/g applied topically as cream formulation 5 times a day at 3 hrs interval for 10 days measured on day 5 post infection; method in brief: as §2

With Nc1nc2c(ncn2COCCO)c(=O)[nH]1 the Activity (Human alphaherpesvirus 1 [1]) was “inactive”, the Activity (Human alphaherpesvirus 1 [2]) was “inactive” and the Activity (Human alphaherpesvirus 1 [3]) was “Active”. The Activity (Human alphaherpesvirus 1 [4]) was “inactive”, the Activity (Human alphaherpesvirus 1 [5]) was “Active” and the Activity (Human alphaherpesvirus 1 [6]) was “inactive”. The Activity (Human alphaherpesvirus 1 [7]) was “inactive”.
